Data reported in ChEMBL document CHEMBL1155062, “Antileishmanial activity screening of 5-nitro-2-heterocyclic benzylidene hydrazides” (Bioorg Med Chem, 2008).
Calls of active or inactive are those of the source. The calls are words filed in the database; no cut-off is given here.

Test system: Leishmania donovani
Experiment: Antileishmanial activity against Leishmania donovani promastigotes after 48 hrs by alamar blue assay
Type: functional, organism-based
Procedure, shortened: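 L. donovani promastigotes grown in RPMI 1640 with 10% fetal calf serum at 26 °C. A 3-day-old culture was diluted to 5 × 10⁵ promastigotes/mL. Drug dilutions were made directly in the cell suspension and incubated 48 h at 26 °C.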

## O=C(N/N=C/c1ccc([N+](=O)[O-])s1)c1ccc(Cl)c(Cl)c1
  IC50: 0.41 µM
  IC90: 0.87 µM

## O=C(N/N=C/c1ccc([N+](=O)[O-])s1)c1ccc(Cl)cc1
  IC50: 1.26 µM
  IC90: 4.84 µM

## O=C(N/N=C/c1ccc([N+](=O)[O-])s1)c1ccc(F)c(Cl)c1
  IC50: 1.92 µM
  IC90: 4.67 µM

## O=C(N/N=C/c1ccc([N+](=O)[O-])s1)c1cccc(O)c1
  IC50: 2.75 µM
  IC90: 7.55 µM

## Cc1ccc(C(=O)N/N=C/c2ccc([N+](=O)[O-])s2)cc1N
  IC50: 2.24 µM
  IC90: 4.7 µM

## O=C(N/N=C/c1ccc([N+](=O)[O-])s1)c1ccc([N+](=O)[O-])c(O)c1
  IC50: 5.45 µM
  IC90: 18.4 µM

## O=C(N/N=C/c1ccc([N+](=O)[O-])o1)c1ccccc1
  IC50: 11.2 µM
  IC90: 29.7 µM

## COc1ccc(C(=O)N/N=C/c2ccc([N+](=O)[O-])o2)cc1
  IC50: 8.99 µM
  IC90: 25.9 µM

## COc1cc(C(=O)N/N=C/c2ccc([N+](=O)[O-])o2)ccc1C
  IC50: 8.9 µM
  IC90: 52.8 µM

## O=C(N/N=C/c1ccc([N+](=O)[O-])s1)c1ccccc1
  IC50: 6.54 µM
  IC90: 25.4 µM

## NS(=O)(=O)c1cc(C(=O)N/N=C/c2ccc([N+](=O)[O-])s2)ccc1Cl
  IC50: 8.06 µM
  IC90: 17.2 µM

## O=C(N/N=C/c1ccc([N+](=O)[O-])o1)c1ccc([N+](=O)[O-])cc1
  IC50: 6.57 µM
  IC90: 22.4 µM

## NS(=O)(=O)c1cc(C(=O)N/N=C/c2ccc([N+](=O)[O-])o2)ccc1Cl
  IC50: 38.5 µM
  IC90: 88.5 µM

## O=C(N/N=C/c1ccc([N+](=O)[O-])o1)c1ccc([N+](=O)[O-])c(O)c1
  IC50: 9.9 µM
  IC90: 48.9 µM

## COc1ccc(C(=O)N/N=C/c2ccc([N+](=O)[O-])o2)cc1N
  IC50: 16.4 µM
  IC90: 131 µM

## CN(C)c1cccc(C(=O)N/N=C/c2ccc([N+](=O)[O-])o2)c1
  IC50: 7.94 µM
  IC90: 24.2 µM

## O=C(N/N=C/c1ccc([N+](=O)[O-])o1)c1cccc(Cl)c1
  IC50: 7.83 µM
  IC90: 24.2 µM

## O=C(N/N=C/c1ccc([N+](=O)[O-])o1)c1ccc(Cl)c([N+](=O)[O-])c1
  Activity: inactive

## N=C(N)c1ccc(OCCCCCOc2ccc(C(=N)N)cc2)cc1 [PENTAMIDINE]
  IC50: 1.06 µM

## Nc1ccc(C(=O)N/N=C/c2ccc([N+](=O)[O-])o2)cc1
  IC50: 2.66 µM
  IC90: 14.6 µM

## O=C(N/N=C/c1ccc([N+](=O)[O-])s1)c1ccc(C(F)(F)F)cc1
  IC50: 0.82 µM
  IC90: 1.89 µM

## O=C(N/N=C/c1ccc([N+](=O)[O-])s1)c1cccc(C(F)(F)F)c1
  IC50: 3.79 µM
  IC90: 6.41 µM

## O=C(N/N=C/c1ccc([N+](=O)[O-])o1)c1ccc(O)cc1 [NIFUROXAZIDE]
  IC50: 2.4 µM
  IC90: 17.8 µM

## O=C(N/N=C/c1ccc([N+](=O)[O-])o1)c1ccc(F)c(F)c1
  IC50: 9.49 µM
  IC90: 25.5 µM

## CN(C)c1ccc(C(=O)N/N=C/c2ccc([N+](=O)[O-])o2)cc1
  Activity: inactive

## COc1cc(C(=O)N/N=C/c2ccc([N+](=O)[O-])s2)ccc1[N+](=O)[O-]
  IC50: 2 µM
  IC90: 3.91 µM

## Cc1cccc(C(=O)N/N=C/c2ccc([N+](=O)[O-])o2)c1
  IC50: 19.8 µM
  IC90: > 36.6 µM

## O=C(N/N=C/c1ccc([N+](=O)[O-])o1)c1ccc(C(F)(F)F)cc1
  IC50: 8.86 µM
  IC90: 24.4 µM

## Cc1cccc(C(=O)N/N=C/c2ccc([N+](=O)[O-])s2)c1
  IC50: 4.84 µM
  IC90: 19 µM

## Nc1cc(C(=O)N/N=C/c2ccc([N+](=O)[O-])o2)ccc1O
  IC50: 27 µM
  IC90: 97.5 µM

## O=C(N/N=C/c1ccc([N+](=O)[O-])s1)c1ccc(O)cc1
  IC50: 0.89 µM
  IC90: 4.46 µM

## O=C(N/N=C/c1ccc([N+](=O)[O-])o1)c1ccc(F)c(Cl)c1
  IC50: 6.42 µM
  IC90: 19.2 µM

## COc1cc(C(=O)N/N=C/c2ccc([N+](=O)[O-])o2)ccc1[N+](=O)[O-]
  IC50: 7.39 µM
  IC90: 20.2 µM

## O=C(N/N=C/c1ccc([N+](=O)[O-])s1)c1ccc(F)c(F)c1
  IC50: 2.15 µM
  IC90: 4.92 µM

## O=C(N/N=C/c1ccc([N+](=O)[O-])o1)c1cccc(O)c1
  IC50: 10.2 µM
  IC90: 28 µM

## CN(C)c1ccc(C(=O)N/N=C/c2ccc([N+](=O)[O-])s2)cc1
  Activity: inactive

## Cc1ccc(C(=O)N/N=C/c2ccc([N+](=O)[O-])s2)cc1O
  IC50: 2.3 µM
  IC90: 4.59 µM

## O=C(N/N=C/c1ccc([N+](=O)[O-])o1)c1cccc(C(F)(F)F)c1
  IC50: 10.4 µM
  IC90: 24.1 µM

## COc1cc(C(=O)N/N=C/c2ccc([N+](=O)[O-])s2)ccc1C
  IC50: 2.19 µM
  IC90: 4.39 µM

## O=C(N/N=C/c1ccc([N+](=O)[O-])s1)c1ccc([N+](=O)[O-])cc1
  IC50: 2.81 µM
  IC90: 5.31 µM

## Nc1ccc(C(=O)N/N=C/c2ccc([N+](=O)[O-])s2)cc1
  IC50: 2.24 µM
  IC90: > 34.5 µM

## O=C(N/N=C/c1ccc([N+](=O)[O-])s1)c1cccc(Cl)c1
  IC50: 2.74 µM
  IC90: 6.78 µM

## O=C(N/N=C/c1ccc([N+](=O)[O-])o1)c1cccc([N+](=O)[O-])c1
  IC50: 9.86 µM
  IC90: 26 µM

## Cc1ccc(C(=O)N/N=C/c2ccc([N+](=O)[O-])s2)cc1
  IC50: 4.49 µM
  IC90: 7.95 µM

## CN(C)c1cccc(C(=O)N/N=C/c2ccc([N+](=O)[O-])s2)c1
  Activity: inactive

## Cc1ccc(C(=O)N/N=C/c2ccc([N+](=O)[O-])o2)cc1
  IC50: 11 µM
  IC90: 28.6 µM

## COc1cccc(C(=O)N/N=C/c2ccc([N+](=O)[O-])s2)c1
  IC50: 8.52 µM
  IC90: 32.8 µM

## COc1ccc(C(=O)N/N=C/c2ccc([N+](=O)[O-])s2)cc1N
  IC50: 4.69 µM
  IC90: 18.3 µM

## O=C(N/N=C/c1ccc([N+](=O)[O-])s1)c1cccc([N+](=O)[O-])c1
  IC50: 2.78 µM
  IC90: 14.3 µM

## O=C(N/N=C/c1ccc([N+](=O)[O-])o1)c1ccc(Cl)cc1
  IC50: 7.83 µM
  IC90: 23.8 µM

## Cc1ccc(C(=O)N/N=C/c2ccc([N+](=O)[O-])o2)cc1N
  IC50: 0.62 µM
  IC90: 2.88 µM

## O=C(N/N=C/c1ccc([N+](=O)[O-])o1)c1ccc(Cl)c(Cl)c1
  IC50: 1.68 µM
  IC90: 26.9 µM

## COc1cccc(C(=O)N/N=C/c2ccc([N+](=O)[O-])o2)c1
  IC50: 10.4 µM
  IC90: 26.6 µM

## COc1ccc(C(=O)N/N=C/c2ccc([N+](=O)[O-])s2)cc1
  IC50: 7.21 µM
  IC90: 26.2 µM
